Laboratory results from ChEMBL document CHEMBL3414483, “New heterocyclic hybrids of pyrazole and its bioisosteres: design, synthesis and biological evaluation as dual acting antimalarial-antileishmanial agents” (Eur J Med Chem, 2015).
≈ marks a conversion by molar mass, not a printed value.

Key:
[1] = test system: Mus musculus; assay: Toxicity in mouse up to 100 mg/kg administered via parenteral route; type: organism-based; parameters: dose 100 mg/kg; conditions: in vivo
Procedure, shortened: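 Groups of six mice received intraperitoneal doses of 10, 25, 50, 75 and 100 mg/kg, with propylene glycol as the vehicle control.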

[2] = test system: Leishmania aethiopica; assay: Antileishmanial activity against promastigote stage of Leishmania aethiopica after 24 hrs by alamar blue staining-based […]; type: functional, organism-based
Procedure, shortened: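 L. aethiopica promastigotes, 3 × 10^6 per well, given compounds from DMSO stocks in three-fold dilutions at 10 to 0.04 µg/ml (final DMSO ≤0.1%), in duplicate, at room temperature (21 ± 1 °C). Alamar blue (resazurin) was added after 24 h and absorbance read 48 h later at 540 and 630 nm. Negative control was parasites, medium and DMSO.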

[3] = test system: Plasmodium berghei; assay: Antimalarial activity against Plasmodium berghei str. ANKA infected in Swiss albino mouse assessed as parasitemia at 0.048 mmol/kg/day, po qd […] by microscopic analysis relative to control; type: functional
Procedure, shortened: (§1)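 Four-day suppressive test. Mice were infected iv on day 0 with 0.2 ml of 2 × 10^7 P. berghei ANKA-parasitized erythrocytes from a donor mouse, diluted in saline. From 2 h post-infection they were dosed orally at 0.048 mmol/kg/day for days 0–3, five mice per group. The vehicle was 7% Tween and 3% ethanol in water. On day 4, Giemsa smears were scored over 5 fields of about 100 RBC each. Suppression was calculated relative to the vehicle group, taken as 100%.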

[4] = test system: Plasmodium berghei; assay: Antimalarial activity against Plasmodium berghei str. ANKA infected in Swiss albino mouse assessed as survival at 0.048 mmol/kg/day, po qd for 3 days by microscopic analysis relative to control; type: functional
Procedure, shortened: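 P. berghei ANKA infected mice, 4-day suppressive test. Day 0: 0.2 ml of 2 x 10^7 parasitized erythrocytes given i.v. (donor blood, 20-30% parasitemia, diluted in saline). Oral dosing at 0.048 mmol/kg/day from 2 h post-infection, then days 1-3 at 24 h intervals. Vehicle 7% Tween, 3% ethanol in water. Five mice/group. Survival time recorded per mouse; mean compared with vehicle group.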

[5] = test system: Leishmania aethiopica; assay: Ratio of amphotericin IC50 to compound IC50 for promastigote stage of Leishmania aethiopica; type: functional
[6] = test system: Plasmodium berghei; assay: Antimalarial activity against Plasmodium berghei str. ANKA infected in Swiss albino mouse assessed as supression of parasitemia at 0.048 mmol/kg/day, po qd for 3 days by microscopic analysis relative to control; type: functional; procedure, shortened: as §1
[7] = Toxicity in po dosed mouse; type: organism-based; conditions: in vivo
Procedure, shortened: (§2)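 Male mice (26-32 g), six per group, fasted overnight and weighed. Compounds given orally as suspension in 1% gum acacia at 25, 50, 100, 200 and 300 mg/kg/day; vehicle control at up to 1 ml/100 g. Mortality recorded after 24 h; weight and deaths followed over 3 days post-dosing.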

[8] = test system: Mus musculus; assay: Toxicity in mouse assessed as change in weight at 25 to 300 mg/kg, po measured for 3 days; type: organism-based; parameters: dose 25-300 mg/kg, route oral; conditions: in vivo, 72 h; procedure, shortened: as §2
[9] = test system: Leishmania aethiopica; assay: Antileishmanial activity against amastigote stage of Leishmania aethiopica after 72 hrs by resazurin staining-based fluorescence assay; type: functional, organism-based
Procedure, shortened: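 Axenic L. aethiopica amastigotes (50 µl of 2 × 10^7 cells/ml) exposed to serial dilutions at final 0.04–10 µg/ml for 72 h at 31 °C, humidified, 5% CO₂. Resazurin was added at 68 h and fluorescence read at 72 h (ex 530/em 590 nm). EC50 from sigmoidal dose–response fits, mean ± SD of triplicate experiments run in duplicate. Controls were medium alone and 1% DMSO.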

[10] = test system: Leishmania aethiopica; assay: Ratio of miltefosine IC50 to compound IC50 for promastigote stage of Leishmania aethiopica; type: functional
[11] = test system: Mus musculus; assay: Toxicity in mouse assessed as death at 25 to 300 mg/kg, po measured for 3 days; type: organism-based; parameters: dose 25-300 mg/kg, route oral; conditions: in vivo, 72 h; procedure, shortened: as §2
[12] = test system: Plasmodium falciparum; assay: Antiplasmodial activity against chloroquine-resistant Plasmodium falciparum RKL9 infected in human RBC assessed as effect on schizont maturation after 24 hrs by Geimsa staining-based assay; type: functional, organism-based; conditions: RKL9, 24 h
Procedure, shortened: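 P. falciparum RKL9 in continuous culture in human B(+) RBC, parasitemia adjusted to 1-1.5%, RPMI 1640 with 10% AB(+) serum. Two-fold serial dilutions, compounds in ethanol (final ≤0.5%), 24 h at 37 °C, duplicate wells. Schizonts per 100 asexual parasites counted on Giemsa smears; % schizont maturation inhibition = (1 − Nt/Nc) × 100.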

CC(=O)N(C1=NN(C(C)=O)C(c2cn(-c3ccc(Br)cc3)nc2-c2ccc([N+](=O)[O-])cc2)S1)c1ccccc1 (stereo unspecified)
Activity [1]: Non-toxic | IC50 [2]: 0.0142 µg/mL (≈ 0.0235 µM) | Activity [3]: 12% | Survival [4]: 16.86 days | Ratio IC50 [5]: 3 | Activity [6]: 86.05% | MTD [7]: 300 mg/kg | Activity [8]: Non-toxic | IC50 [9]: 0.13 µg/mL (≈ 0.215 µM) | Ratio IC50 [10]: 225 | Activity [11]: Non-toxic

O=C(/C=C/c1cn(-c2ccc(Br)cc2)nc1-c1ccc([N+](=O)[O-])cc1)c1ccccc1
Activity [1]: Non-toxic | IC50 [2]: 1.08 µg/mL (≈ 2.28 µM) | Activity [3]: 3% | Survival [4]: 16.22 days | IC50 [12]: 38.8 nM | Activity [6]: 96.51% | MTD [7]: 300 mg/kg | Activity [8]: Non-toxic | IC50 [9]: 1.22 µg/mL (≈ 2.57 µM) | Activity [11]: Non-toxic

O=[N+]([O-])c1ccc(-c2nn(-c3ccc(Br)cc3)cc2C2CC(c3ccccc3)=NN2)cc1 (stereo unspecified)
Activity [1]: Non-toxic | IC50 [2]: 2.12 µg/mL (≈ 4.35 µM) | Activity [3]: 4% | Survival [4]: 17.6 days | IC50 [12]: 42 nM | Activity [6]: 95.35% | MTD [7]: 300 mg/kg | Activity [8]: Non-toxic | IC50 [9]: 1.11 µg/mL (≈ 2.27 µM) | Activity [11]: Non-toxic

O=C1CS/C(=N/N=C/c2cn(-c3ccc(Br)cc3)nc2-c2ccc([N+](=O)[O-])cc2)N1c1ccccc1
Activity [1]: Non-toxic | IC50 [2]: 0.0224 µg/mL (≈ 0.0399 µM) | Activity [3]: 2% | Survival [4]: 16.44 days | IC50 [12]: 39.2 nM | Activity [6]: 97.67% | MTD [7]: 300 mg/kg | Activity [8]: Non-toxic | IC50 [9]: 0.19 µg/mL (≈ 0.338 µM) | Activity [11]: Non-toxic

O=[N+]([O-])c1ccc(-c2nn(-c3ccc(Br)cc3)cc2/C=N/NC(=S)Nc2ccccc2)cc1
Activity [1]: Non-toxic | IC50 [2]: 0.0214 µg/mL (≈ 0.041 µM) | Activity [3]: 5% | Survival [4]: 14.84 days | IC50 [12]: 38.4 nM | Activity [6]: 94.19% | MTD [7]: 300 mg/kg | Activity [8]: Non-toxic | IC50 [9]: 0.21 µg/mL (≈ 0.403 µM) | Activity [11]: Non-toxic

Cc1ccc(-n2cc(/C=N/N=C3/SCC(=O)N3c3ccccc3)c(-c3ccc([N+](=O)[O-])cc3)n2)cc1
Activity [1]: Non-toxic | IC50 [2]: 0.0201 µg/mL (≈ 0.0405 µM) | Activity [3]: 3% | Survival [4]: 16.62 days | IC50 [12]: 40.2 nM | Activity [6]: 96.51% | MTD [7]: 300 mg/kg | Activity [8]: Non-toxic | IC50 [9]: 0.28 µg/mL (≈ 0.564 µM) | Activity [11]: Non-toxic
